Compound activity: PubChem, The Scripps Research Institute Molecular Screening Center
OX1R antag-1: antagonists of human orexin 1 receptor (OX1R) | Orexin/Hypocretin receptor type 1 (Homo sapiens), O43613 | OX1R-expressing cells, FRET antagonist read-out | inhibition, % at 6.6 µM | 330,000 compounds, 1.8% hits; in the data active means inhibition mostly above about 38%, no sharp cut-off; inactive means mostly below about 40%;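 further: 0% = agonist challenge alone and 100% = reference antagonist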
OX1R antag-2: OX1R (HCRTR1) antagonists, primary screen, fluorescence, CHO/OX1R cells, Fluo-8 calcium, orexin A | Orexin/Hypocretin receptor type 1 (Homo sapiens), O43613 | Fluo-8 calcium fluorescence | inhibition, % at 5 µM | 330,000 compounds, 0.43% hits;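 active means inhibition above its plate's threshold, mean inhibition of all tested compounds on the plate plus 3 SD, cut at about 37% in these data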;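 further: 0% = orexin A challenge wells and 100% = SB-334867-A antagonist wells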
CHO parental Ca: ATP-evoked calcium signal inhibitors, parental CHO, primary screen, counter-screen for OX1R antagonist project, cell-based, fluorescence, Fluo-8 calcium dye | inhibition, % at 5.6 µM | parental CHO-K1, ATP-induced calcium, Fluo-8 fluorescence | 330,000 compounds, 0.63% hits;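 active means inhibition above that plate's mean sample inhibition plus 3 SD, cut at about 26% in these data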;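 further: 0% = ATP-challenged DMSO wells and 100% = DMSO wells without ATP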
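Test system: parental CHO cells; detection: calcium-sensitive Fluo-8 fluorescence; evaluation: percent inhibition of calcium signal; also added: ATP as calcium-mobilizing challenge; repeats: one well per compound; control set: ATP-challenged DMSO wells low, unchallenged DMSO wells high; compound: single nominal dose of 5.6 µM per compound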
TAAR1 ag: human TAAR1 agonists, primary screen, Fluo-8 calcium fluorescence, CHO RD-HGA16 cells; Trace amine-associated receptor 1 (Homo sapiens), Q96RJ0; activation, % at 3 µM; vehicle wells 0%, saturating PEA agonist 100%; 360,000 compounds, 0.99% hits; AID 624467, 2012;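 active means activation above the mean activation of all test compounds in the run plus 3 SD, cut at about 38% in these data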
Target sequence (Q96RJ0 whole entry, looked up): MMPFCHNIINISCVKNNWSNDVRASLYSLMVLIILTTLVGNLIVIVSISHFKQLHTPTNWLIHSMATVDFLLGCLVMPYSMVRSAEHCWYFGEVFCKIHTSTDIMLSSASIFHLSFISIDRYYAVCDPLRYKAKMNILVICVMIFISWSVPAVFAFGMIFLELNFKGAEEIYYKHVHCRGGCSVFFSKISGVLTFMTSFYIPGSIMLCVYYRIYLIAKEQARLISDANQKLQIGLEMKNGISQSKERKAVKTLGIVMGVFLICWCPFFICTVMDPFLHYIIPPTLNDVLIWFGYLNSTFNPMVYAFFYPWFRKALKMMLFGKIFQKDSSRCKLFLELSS
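Test system: RD-HGA16 (CHO) cells co-expressing Gα16 and hTAAR1 | Doses: Single dose, 3 µM | Schedule: 17-24 h seeding, 75 min 37 °C dye, 30 min RT | Evaluation: % activation from peak over basal fluorescence ratio, DMSO-to-PEA scaled | Technique: Kinetic Fluo-8 calcium fluorescence | Benchmarks: Low control DMSO, high control PEA (EC100)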
TAAR1 antagonist: human TAAR1 antagonists, primary screen, Fluo-8 calcium fluorescence, CHO RD-HGA16 cells; 360,000 compounds, 1.5% hits; inhibition, % at 3 µM; antagonist;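 active means inhibition above a per-plate cutoff, the mean inhibition of test compounds on that plate plus 3 SD, cut at about 49% in these data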;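 further: 0% = DMSO plus EC80 beta-PEA response and 100% = DMSO alone without agonist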
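System: CHO RD-HGA16 cells bearing hTAAR1. Reagent: EC80 β-phenethylamine stimulus. Schedule: seeding 17-24 h prior, 75-min 37 °C, 30-min RT dye loading. Signal: Fluo-8 intracellular calcium dye fluorescence, real-time kinetic reads. Read-out: % inhibition from peak post-agonist over basal fluorescence ratio. Benchmarks: vehicle wells and EC80 agonist wells. Replicates: n of 1.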
TAAR1 nonsel count: nonselective antagonists in TAAR1 counter-screen cells, counter-screen for hTAAR1 antagonist project, cell-based, fluorescence, calcium. shares compounds with TAAR1 antagonist. counterscreen cell line, antagonist mode. inhibition, % at 3 µM. 2,400 compounds, 77% hits. AID 651780, 2012; in the data active means inhibition above about 22%;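 further: CHO-Ga16 host cells stimulated with ATP at an EC80 level; 0% = agonist EC80 plus vehicle and 100% = vehicle without agonist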
TAAR1 ant conf: human TAAR1 antagonists, retest of hits, confirmation, cell-based, fluorescence. TAAR1-expressing cells, fluorescence antagonist read-out. 2,400 compounds, 40% hits. AID 651785, 2012. inhibition, % at 3 µM. shares compounds with TAAR1 antagonist; in the data active means inhibition above about 49%;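 further: CHO-Ga16 host cells challenged with agonist PEA near its EC80; 0% = agonist at EC80 plus vehicle and 100% = vehicle with no agonist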
Ga16 ag counter: calcium activation in Ga16-expressing cells, counter-screen for TAAR1 antagonist project, cell-based, fluorescence | shares compounds with TAAR1 antagonist | 2,400 compounds, 18% hits | AID 651953, 2012 | agonist counterscreen | activation, % at 3 µM; in the data active means activation above about 12%;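 further: 0% = vehicle wells and 100% = saturating stimulus response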
TAAR1 ag count: TAAR1 activation by candidate antagonists – cell-based, fluorescence, counter-screen for TAAR1 antagonist project. AID 651955, 2012. activation, % at 3 µM. shares compounds with TAAR1 antagonist. 2,400 compounds, 2% hits. hTAAR1 cell line, agonist mode; in the data active means activation above about 37%;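 further: CHO cells stably expressing TAAR1 with calcium dye readout; 0% = DMSO vehicle and 100% = full agonist response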
Numbers without * were called inactive; . = not tested or not shown. Most compounds without a hit are left out; they make up all but 3.9% or so of the library.

SMILES	OX1R antag-1	OX1R antag-2	CHO parental Ca	TAAR1 ag	TAAR1 antagonist	TAAR1 nonsel count	TAAR1 ant conf	Ga16 ag counter	TAAR1 ag count
CN[C@H]1C[C@H]2c3[nH]c4c(-c5ccccc5)cccc4c3CCN2C[C@H]1[C@H](C)O	.	.	.	4	3	.	.	.	.
COC(=O)[C@]12C[C@H](CC(=O)NCC34CC5CC(CC(C5)C3)C4)C(=O)N(Cc3ccccc3)C1=C[C@H](C1CCCC1)O[C@@H]2C	.	.	.	-2	-22	.	.	.	.
CN(Cc1ccccc1)c1nc2c(c(=O)n(C)c(=O)n2C)n1CCCc1ccccc1	6	-19	-9	9	49*	27*	52*	17*	40*
Cc1n[nH]c(C)c1S(=O)(=O)N(CC(=O)NC1CCCC1)c1ccc(C(C)C)cc1	9	-17	-4	9	61*	22*	38	8	11
CC(C)(C)OC(=O)Nc1ccccc1-n1nnnc1C(C(=O)c1ccc(F)cc1)N1CCN(c2ccccn2)CC1 (stereo unspecified)	.	.	.	-2	-19	.	.	.	.
Nc1cc(Cl)ccc1C(=O)OCC(=O)NC1CCCCC1	25	17	30*	-2	102*	11	8	3	12
Cc1cccc(CN2C(=O)/C(=C\c3ccc(C(=O)NCCN4CCOCC4)cc3)Sc3ccccc32)c1	12	4	-13	.	.	.	.	.	.
CCOc1cc(/C=N/NC(=O)C(O)(c2ccccc2)c2ccccc2)ccc1OC(=O)c1ccco1	9	-4	-2	14	80*	33*	56*	8	7
CCNC(=S)N/N=C/c1cc(C)n(-c2ccc(Cl)cc2)c1C	15	-17	-30	11	101*	12	77*	8	24
C=CC[C@@H](CC(=O)OC(C)(C)C)C(=O)OC[C@H]1CCCN1C(=O)[C@@H](CC=C)CC(=O)N[C@H](CO)Cc1ccccc1	11	-4	-15	17	61*	36*	43	8	7
Cc1ccc(Cl)cc1N1CCN(C(=O)CSc2nnc3n2C(C)(C)Cc2ccccc2-3)CC1	104*	77*	77*	19	60*	44*	48	11	6
Cc1ccc(CNC(=O)c2ccc(N3CCC4(CC3)CC(c3cccc(Br)c3)=NO4)c([N+](=O)[O-])c2)cc1	13	-15	0	23	-5	.	.	.	.
CC(C)=CCC[C@](C)(O[C@@H]1O[C@H](CO[C@@H]2O[C@H](CO)[C@@H](O)[C@H](O)[C@H]2O)[C@@H](O)[C@H](O)[C@H]1O)C1CC[C@]2(C)C1C(=O)CC1[C@@]3(C)CC[C@H](O[C@H]4O[C@@H](CO)[C@H](O)[C@@H](O)[C@@H]4O)C(C)(C)C3CC[C@]12C (stereo partly specified)	3	7	0	1	-2	.	.	.	.
Cc1ccc(NS(=O)(=O)c2ccc(C(=O)N3CCC3)cc2)cc1	15	-27	-8	12	-18	.	.	.	.
COc1cc(/C=N/NC(=O)c2ccncc2)ccc1OC(=O)c1cccc(Br)c1	29	4	11	18	44	.	.	.	.
O=C(c1ccco1)N1CCN(C(=O)c2ccco2)CC1	.	.	.	0	-23	.	.	.	.
COCCNC(=O)C1(C)CCN(C(=O)c2ccc(C(F)(F)F)nc2C)C1 (stereo unspecified)	.	.	.	0	-5	.	.	.	.
Cc1ccc(CSc2nnc(SCC(=O)N/N=C/c3c[nH]c4ccccc34)s2)cc1	.	.	.	9	79*	28*	43	3	3
COc1cc(NC(=O)c2oc3ccccc3c2C)ccc1NC(=O)c1ccco1	15	-16	-4	10	54*	26*	39	7	5
O=C(Nc1ccc(Oc2ccc(NC(=O)c3ccco3)c(NC(=O)c3ccco3)c2)cc1)c1ccco1	9	-9	-13	11	62*	29*	56*	5	5
O=C(Nc1sc2c(c1C(=O)NCC(O)CO)CCCC2)c1ccccc1 (stereo unspecified)	5	-8	-3	15	-9	.	.	.	.
CC(C)NC(=O)C1C(c2ccc(C(F)(F)F)cc2)=Nc2ccccc2N1C(=O)c1cc2ccccc2[nH]1 (stereo unspecified)	.	.	.	-1	-10	.	.	.	.
COc1ccc(/C=C2\CN(Cc3ccccc3)C/C(=C\c3ccc(OC)c(O)c3)C2=O)cc1O	24	-6	-15	14	71*	29*	51*	10	12
COC(=O)C1=C(C)N(C)C(=NCc2ccc(C(F)(F)F)cc2)NC1c1cccc(F)c1 (stereo unspecified)	.	.	.	21	14	.	.	.	.
O=C(CCC(=O)N1CCOCC1)NCCc1ccc(F)cc1	10	-9	-4	.	.	-5	.	1	.
SMILES	OX1R antag-1	OX1R antag-2	CHO parental Ca	TAAR1 ag	TAAR1 antagonist	TAAR1 nonsel count	TAAR1 ant conf	Ga16 ag counter	TAAR1 ag count
COc1cc(/C=C2\SC(=S)N(CCC(=O)Nc3cccc(O)c3)C2=O)cc(OC)c1OC	7	-9	-11	14	88*	36*	58*	11	11
COc1cc(/C=C2/SC(=S)N(CCC(=O)Nc3cccnc3)C2=O)cc(OC)c1OC	.	.	.	11	60*	30*	51*	10	16
O=c1[nH]c(/C=C/c2cccnc2)c([N+](=O)[O-])c(=O)[nH]1	36	-21	-8	7	-8	.	.	.	.
COc1ccc(-c2cc(C(=O)N(C)CC(=O)Nc3ccccc3Br)c3ccccc3n2)cc1OC	26	-35	-30	12	65*	29*	51*	8	6
CSc1ccccc1CNc1nc(NCC2CC2)nc2ccsc12	.	.	.	17	38	.	.	.	.
COc1ccc2oc(=N)c(C(=O)Nc3ccc(C)cc3)cc2c1	.	.	.	5	2	.	.	.	.
CCOc1ccc(S(=O)(=O)Nc2ccc(C(=O)N3CCCC3)cc2)cc1	12	-21	-10	9	-20	.	.	.	.
COc1ccc(C(=O)N/N=C/c2ccc3cccc(OCc4ccccc4)c3n2)cc1	76*	-24	-35	13	60*	27*	53*	6	5
COc1ccc([C@H]2C[C@H](O)[C@@H](n3cc(COC(=O)c4ccccc4)nn3)CN2CC2CCCCC2)cc1	.	.	.	2	-9	.	.	.	.
Cc1csc2nc(CSc3nc4ccccc4o3)c(Br)n12	62	6	-19	20	61*	15	19	5	9
